Published values pooled from the literature.
Lines come from different studies, so protocols differ.
Target: Wee1-like protein kinase (WEE1, Homo sapiens, UniProt P30291)

Structure (SMILES) | assay | system | conditions | endpoint | result
C[C@H](NC(=O)c1cnc2n1[C@](C)(Cc1ccc(C#N)cc1)C(=O)N2c1cc(Cl)c(F)c(Cl)c1)C(=O)NC1(c2ccccn2)CC1 | cell-free assay, competition with immobilised ligand |  | 1 µM | remaining binding | 100%
CNc1cc(Oc2cc(C(=O)Nc3cc(N4CCN(C)CC4)cc(C(F)(F)F)c3)ccc2C)ncn1 | target engagement in cells, inhibitor, chemoproteomics | Huh-7 | 1 µM | inhibition | -10.9%
O=C(O)[C@H]1[C@H](Cn2nnc3ccccc3c2=O)CC[C@@H]1C(=O)c1ccc(OCCC2CCOCC2)cc1 | cell-free assay, competition with immobilised ligand |  | 1 µM | remaining binding | 100%
Cc1cc(NC(=O)c2cccc3cc(-c4cccc5[nH]nc(N)c45)ccc23)ccc1F | enzyme activity, inhibitor |  | 0.1 µM | activity vs control | 97%
O=c1nc(-c2ccccn2)sc2ccccc12 | binding, competition with immobilised ligand |  | 1 µM | remaining binding | 100%
Nc1nc(Nc2ccc(S(N)(=O)=O)cc2)nn1C(=O)c1c(F)cccc1F | cell-free assay |  | 0.5 µM | remaining signal | 83.6%
CC1=C(C#N)[C@@H](c2ccc3[nH]nc(C)c3c2)C(C#N)=C(c2ccc(Cl)cc2)N1 | cell-free assay, competition with immobilised ligand |  | 1 µM | remaining binding | 100%
COc1cc(Cl)c(C(=O)N[C@@H](CN[C@H]2CC[C@@H](N)CC2)Cc2ccc(C#N)cc2)cc1-c1ccc(CN[C@H](C)c2ccc(C)cc2)o1 | enzyme activity, inhibitor |  | 1 µM | remaining activity | 102%
O=C1NC(=O)c2cc(Nc3ccc(F)cc3)c(Nc3ccc(F)cc3)cc21 | cell-free assay |  | 0.5 µM | remaining signal | 99.6%
Nc1ncnc2occ(-c3ccc(NC(=O)Nc4cc(C(F)(F)F)ccc4F)cc3)c12 | cell-free assay, inhibitor |  | 20 µM | remaining signal | 17%
Cc1ccc(Nc2nccc(N(C)c3ccc4c(C)n(C)nc4c3)n2)cc1S(N)(=O)=O | enzyme activity, inhibitor |  | 0.5 µM | remaining activity | 95.3%
CCOCCn1cc(C(=O)Nc2ccc(-n3nc(-c4cccnc4)cc3C(F)(F)F)cn2)ccc1=O | cell-free assay, competition with immobilised ligand |  | 1 µM | remaining binding | 100%
O=C(Nc1cnn(-c2csc(C(=O)NC3COC3)c2)c1)Nc1c(F)cccc1Cl | enzyme activity, inhibitor |  | 5 µM | remaining activity | 85.2%
CC(C)(O)[C@H]1CC[C@H](Nc2ccc3ncc(-c4cccc(C(F)(F)F)c4)n3n2)CC1 | enzyme activity, inhibitor |  | 1 µM | remaining activity | 87.3%
Cc1ccc(NC(=O)c2ccc(CN3CCN(C)CC3)cc2)cc1Nc1nc(-c2cccnc2)cs1 | cell-free assay |  | 0.5 µM | remaining signal | 97%
CC(C)(C)c1nc(-c2cccc(NS(=O)(=O)c3c(F)cccc3F)c2F)c(-c2ccnc(N)n2)s1 | enzyme activity, inhibitor, radiometric |  | 1 µM | remaining activity | 91%
